ChEMBL document CHEMBL4725355, “Design, Synthesis, and Preclinical Evaluation of 3-Methyl-6-(5-thiophenyl)-1,3-dihydro-imidazo[4,5-b]pyridin-2-ones as Selective GluN2B Negative Allosteric Modulators for the Treatment of Mood Disorders” (J Med Chem, 2020)
Values after ≈ are worked out from the molar mass of the structure shown.

Columns and labels:
[1] = Negative allosteric modulation of human GluN1a/GluN2D receptor expressed in CHO cells assessed as inhibition of glutamate and glycine-induced calcium flux preincubated for 5 mins followed by glutamate and glycine addition and measured after 5 mins by calcium 5 dye based FLIPR assay; assay type: cell-based
Procedure, shortened: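 Tet-On CHO T-Rex cells expressing hGluN1a with GluN2A, 2B, 2C or 2D, plated at 20,000 cells/well and induced 24 h before the assay in the presence of ketamine. Cells loaded 1 h at room temperature with Calcium 5 dye, pH 7.4 HEPES buffer. Compound added 5 min, then glutamate (~EC80) plus 10 µM glycine for 5 min; FLIPR fluorescence normalized to control wells. Three independent runs in duplicate (two for some).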

[2] = Volume of distribution at steady state in Sprague-Dawley rat at 0.5 mg/kg, iv or 2.5 mg/kg, po using 1:1 PEG-400/water formulation by LC-MS/MS analysis; assay type: ADME, organism-based; conditions: in vivo
Procedure, shortened: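 Rat PK at 0.5 mg/kg i.v. and 2.5 mg/kg p.o., vehicle 1:1 PEG400/water. n=3, values given as mean ± SD.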

[3] = Ex vivo receptor occupancy at GluN2B in Sprague-Dawley rat assessed as 3-[3H] 1-(azetidin-1-yl)-2-[6-(4-fluoro-3-methyl-phenyl)pyrrolo[3,2-b]pyridin-1-yl]-ethanone labelling at 3 mg/kg, po measured after 0.5 hrs by autoradiography; assay type: functional
Procedure, shortened: (§1)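 Rats dosed orally at 3 mg/kg in 20% HP-β-CD; brains taken at 0.5, 2 and 6 h. Ex vivo autoradiography of brain slices with the ³H pyrrolo[3,2-b]pyridine GluN2B tracer. Labelling expressed relative to matching brain areas of vehicle-treated animals; n=2, ± SEM.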

[4] = Ex vivo receptor occupancy at GluN2B in Sprague-Dawley rat assessed as 3-[3H] 1-(azetidin-1-yl)-2-[6-(4-fluoro-3-methyl-phenyl)pyrrolo[3,2-b]pyridin-1-yl]-ethanone labelling at 3 mg/kg, po measured after 6 hrs by autoradiography; assay type: functional; procedure, shortened: as §1
[5] = Drug level in Sprague-Dawley rat brain cortex at 0.03 mg/kg, iv after 5 to 120 mins by LC-MS/MS analysis; assay type: ADME, organism-based; conditions: in vivo, time 5-120 min
Procedure, shortened: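 Single i.v. dose of 0.03 mg/kg in 50% (w/v) PEG/water, pH 7.4; rats n=3 per group, killed at 5, 10, 30, 60 and 120 min. Cerebellum, cortex, striatum and hippocampus dissected, weighed and homogenized; drug quantified by LC-MS/MS and normalized to tissue weight. P<0.05 taken as significant versus cerebellum.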

[6] = Ex vivo receptor occupancy at GluN2B in po dosed Sprague-Dawley rat assessed as 3-[3H] 1-(azetidin-1-yl)-2-[6-(4-fluoro-3-methyl-phenyl)pyrrolo[3,2-b]pyridin-1-yl]-ethanone labelling measured after 60 mins by autoradiography; assay type: functional, organism-based
Procedure, shortened: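 Oral dosing at 8 dose levels in 20% HP-β-CD; 3 rats per group. GluN2B occupancy in hippocampus measured 60 min post dose by ex vivo radiotracer autoradiography and calculated versus naïve controls, mean ± SEM. Plasma concentrations paired with occupancy to derive EC50 and dose ED50.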

[7] = Intrinsic clearance in human liver microsomes at 1 uM after 5 to 60 mins in presence of NADPH by LC-MS/MS analysis; assay type: ADME, Microsome; conditions: time 5-60 min, read-out: CLH
[8] = Clearance in dog at 0.1 mg/kg, iv by LC-MS/MS analysis; assay type: ADME, organism-based, Canis lupus familiaris; conditions: in vivo
[9] = Cmax in dog at 0.5 mg/kg, po by LC-MS/MS analysis; assay type: ADME, organism-based, Canis lupus familiaris; set-up: route oral, dose 0.5 mg/kg; conditions: in vivo
[10] = Half life in dog at 0.5 mg/kg, po by LC-MS/MS analysis; assay type: ADME, organism-based, Canis lupus familiaris; conditions: in vivo
[11] = Half life in mouse at 0.5 mg/kg, iv by LC-MS/MS analysis; assay type: ADME, organism-based; conditions: in vivo
[12] = AUC (infinity) in Sprague-Dawley rat at 0.5 mg/kg, iv by LC-MS/MS analysis; assay type: ADME, organism-based; set-up: route intravenous, time infinity, dose 0.5 mg/kg; conditions: in vivo
Procedure, shortened: (§2)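 Rat PK with IV and PO dosing, n=3. The usual doses were 0.5 mg/kg IV and 2.5 mg/kg PO in 20% HP-β-CD. One compound was instead given at 0.1 mg/kg IV and 0.5 mg/kg PO.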

[13] = Clearance in Sprague-Dawley rat at 0.5 mg/kg, iv by LC-MS/MS analysis; assay type: ADME, organism-based; conditions: in vivo; procedure, shortened: as §2
[14] = Oral bioavailability in monkey at 0.5 mg/kg by LC-MS/MS analysis; assay type: ADME, organism-based, Macaca mulatta; conditions: rhesus monkey, in vivo
[15] = Half life in mouse at 2.5 mg/kg, po by LC-MS/MS analysis; assay type: ADME, organism-based; conditions: in vivo
[16] = Solubility of compound in 30% sulfobutylether-beta-cyclodextrin; assay type: physicochemical
Procedure, shortened: (§3)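 Solubility of the compound assessed in dosing excipients, including 30% SBE-β-CD, 50% PEG-400 and 20% HP-β-CD. The aim was a solution usable for rat dosing; the 20% HP-β-CD formulation was checked for a 0.1 mg/mL solution to support a 0.5 mg/kg dose.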

[17] = Solubility of compound in 50% polyethylene glycol 400; assay type: physicochemical; procedure, shortened: as §3
[18] = Solubility of compound in 20% hydroxypropyl-beta-cyclodextrin; assay type: physicochemical; procedure, shortened: as §3
[19] = Cmax in Sprague-Dawley rat at 125 mg/kg, po administered via gavage after 24 hrs using HPMC formulation by LC-MS/MS analysis; assay type: ADME, organism-based; set-up: route oral, time 24 hrs, dose 125 mg/kg; conditions: in vivo
Procedure, shortened: (§4)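 Single oral gavage dose to male Sprague Dawley rats, 3 per dose level. Vehicles were a standard suspension in 5% HPMC (125, 250, 500 or 1000 mg/kg) or a nanosuspension (API:polymer 4:1), with stock diluted in vehicle on the day of dosing (100, 250 or 500 mg/kg). Blood was sampled at time points from 0.5 to 24 h.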

[20] = Cmax in Sprague-Dawley rat at 250 mg/kg, po administered via gavage after 24 hrs using HPMC formulation by LC-MS/MS analysis; assay type: ADME, organism-based; set-up: route oral, time 24 hrs, dose 250 mg/kg; conditions: in vivo; procedure, shortened: as §4
[21] = Tmax in Sprague-Dawley rat at 250 mg/kg, po administered via gavage after 24 hrs using nanosuspension formulation by LC-MS/MS analysis; assay type: ADME, organism-based; conditions: in vivo
Procedure, shortened: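 Single oral gavage of a nanosuspension (API:polymer 4:1), diluted with vehicle on the dosing day, at 100, 250 or 500 mg/kg to male Sprague Dawley rats, 3 per dose. Plasma was sampled from 0.5 to 24 h.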

[22] = Cmax in Sprague-Dawley rat at 500 mg/kg/day, po administered as nanosuspension measured for 14 days measured post last dose by LC-MS/MS analysis; assay type: ADME, organism-based; set-up: route oral, time 14 day, dose 500 mg/kg/day; conditions: in vivo
Procedure, shortened: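 Repeated daily oral dosing of the nanosuspension to rats for 14 days, up to 500 mg/kg/day.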

[23] = (§5) Ratio of Cmax in Sprague-Dawley rat at 250 mg/kg, po administered via gavage after 24 hrs using nanosuspension formulation by LC-MS/MS analysis to EC70 for ex vivo receptor occupancy at GluN2B in po dosed Sprague-Dawley rat assessed as 3-[3H] 1-(azetidin-1-yl)-2-[6-(4-fluoro-3-methyl-phenyl)pyrrolo[3,2-b]pyridin-1-yl]-ethanone labelling; assay type: ADME, organism-based
[24] = as §5, with “500” for “250”; assay type: ADME, organism-based
[25] = Rattus norvegicus, Sprague-Dawley, po, 1 h, time 60 min

## Cn1c(=O)n(CC(=O)N2CCC2)c2cc(-c3ccc(C(F)(F)F)s3)cnc21
[1]
  IC50: > 10 µM
[2]
  Vdss: 1.9 L/kg
[3]
  Occ: 87%
[4]
  Occ: 31%
[5]
  Drug uptake: Active
[6]; Rattus norvegicus, Sprague-Dawley
  EC50: 0.407 µg/mL (≈ 1.03 µM)
[6]; [25]
  ED50: 0.86 mg/kg
  ED70: 1.44 mg/kg
[6]; time 60 min, 1 h
  EC70: 0.716 µg/mL (≈ 1.81 µM)
  fEC70: 40 ng/mL
[7]
  microsomal CLint at 1 µM: 5.4 µL/min/mg
[8]
  clearance: 17 mL/min/kg
[9]
  Cmax: 351 ng/mL
[10]
  half-life: 0.7 h
[11]
  half-life: 0.9 h
[12]
  AUC(0-inf): 277 ng·h/mL
[13]
  clearance: 30 mL/min/kg
[14]
  bioavailability: 41%
[15]
  half-life: 2.4 h
[16]
  solubility: < 1000 µg/mL
[17]
  solubility: < 1000 µg/mL
[18]
  solubility: < 1000 µg/mL
[19]
  Cmax: 4240 ng/mL
[20]
  Cmax: 5480 ng/mL
[21]
  Tmax: 2.7 h
[22]
  Cmax: 21700 ng/mL
[23]
  Ratio: 17
[24]
  Ratio: 26
